The list is not random: actives were taken first. Their share in the collection is about 2.5%.
SENP1 inh: blocks the human SENP1 SUMO protease catalytic domain; Q9P0U3; recombinant SENP1 catalytic domain, CyPet-SUMO1-YPet FRET cleavage; inhibition, % at 10 µM; actives 0.21% (n = 360,000); AID 624204;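 active means inhibition at least 30% at 10 µM, raw YFP signal under a set limit, fluorescence ratio 0.5 to 1.5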
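Test system: hSENP1 catalytic domain, recombinant; Amount: 20 pM final SENP1 enzyme; Medium: Tris pH 8 buffer plus EDTA, NaCl, BME, BSA, NP40, catalase; Schedule: 50 min enzyme reaction, room temperature, light-protected; Technique: FRET fluorescence in CFP and YFP emission channels; Controls: no-enzyme wells low, DMSO-plus-enzyme wells high control.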
SENP7 block: SENP7 protease inhibition | Q9BQF6 | recombinant SENP7, Z-RLRGG-aminoluciferin luminescence, 40 min | inhibition, % at 5 µM | actives 1.5% (n = 330,000) | AID 434973;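 active means inhibition above about 50% at the single test dose, limit read from the data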
Target sequence (Q9BQF6 706-1050 limits assumed): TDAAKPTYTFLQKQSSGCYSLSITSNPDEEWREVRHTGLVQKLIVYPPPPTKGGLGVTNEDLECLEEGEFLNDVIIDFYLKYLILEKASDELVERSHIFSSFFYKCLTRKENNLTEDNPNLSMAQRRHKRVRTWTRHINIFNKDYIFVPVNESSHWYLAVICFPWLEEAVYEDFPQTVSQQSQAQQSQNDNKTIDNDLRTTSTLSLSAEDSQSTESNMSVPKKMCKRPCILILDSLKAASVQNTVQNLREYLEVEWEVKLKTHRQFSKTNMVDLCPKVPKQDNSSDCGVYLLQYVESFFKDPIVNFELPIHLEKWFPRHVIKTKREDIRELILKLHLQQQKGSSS
SENP8 block-1: SENP8 protease inhibition. inhibition, % at 10 µM. actives 1.2% (n = 330,000). AID 2540. purified SENP8, Z-RLRGG-aminoluciferin cleavage, luminescence. Q96LD8; in the data active means inhibition above about 50%
Target sequence (Q96LD8 whole entry, looked up): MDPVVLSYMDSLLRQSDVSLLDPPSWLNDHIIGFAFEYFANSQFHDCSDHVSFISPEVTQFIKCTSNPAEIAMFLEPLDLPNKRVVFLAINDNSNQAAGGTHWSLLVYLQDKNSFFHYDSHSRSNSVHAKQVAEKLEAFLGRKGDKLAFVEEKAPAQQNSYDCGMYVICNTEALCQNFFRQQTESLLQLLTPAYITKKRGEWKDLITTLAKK
SENP8 block-2: SENP8 (human) protease inhibition; recombinant SENP8, Nedd8 substrate fluorescence; inhibition, % at 20 µM; actives 0.64% (n = 360,000); AID 602440; in the data active means inhibition mostly above about 40%, no sharp cut-off; inactive means mostly below about 27%
SENP6 inh: SENP6 protease inhibition. Q9GZR1. Recombinant SENP6 catalytic domain, aminoluciferin luminescence. inhibition, % at 10 µM. actives 1.8% (n = 330,000). AID 2599;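 active means inhibition above about 50% at the single tested dose, limit read from the data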
SENP8 inh conf: confirmation of human SENP8 protease inhibitors. shares compounds with SENP8 block-2. purified SENP8, Nedd8-AMC/pro-Nedd8 cleavage fluorescence, 30 min. inhibition, % at 25 µM. actives 15% (n = 1,400). AID 624319; in the data active means inhibition mostly above about 39%, no sharp cut-off; inactive means mostly below about 34%
Each line names hits and unclear results; the compound was inactive in the other large screens (follow-up assays come after a bar, where shown); ! = a repeat was not active.

CC(=O)Nc1ccc(Nc2ncc([N+](=O)[O-])c(Nc3ccc(NC(C)=O)cc3)n2)cc1	SENP8 block-2 44 | SENP8 inh conf inactive
COc1ccc2[nH]cc(CCNC(=O)COc3ccc4ccc(=O)oc4c3)c2c1	SENP8 block-2 42.2 | SENP8 inh conf inactive
CCOC(=O)C(=CNNc1ccccc1)C(=O)OCC	SENP8 block-2 45 | SENP8 inh conf inactive
O=C(NN=Cc1ccccc1Cl)c1ccccc1	none (no result: SENP7 block, SENP8 block-1, SENP6 inh)
CCN(CC)S(=O)(=O)c1ccc(N/N=C/c2ccccc2OCC(=O)O)c([N+](=O)[O-])c1	SENP8 block-2 51 | SENP8 inh conf inactive
OC(c1cccc(Cl)c1)c1nc(-c2csc3ccccc23)cs1 (centres undefined)	none (no result: SENP7 block, SENP8 block-1, SENP6 inh)
O=C(Nc1nnc(CCc2ccccc2)s1)c1ccc(F)cc1	none
O=C(C1CCN(S(=O)(=O)c2cnc[nH]2)CC1)N1CCc2ccccc2C1	SENP8 block-2 41.6 | SENP8 inh conf inactive
NC(=O)c1ccc(N=Cc2ccc([N+](=O)[O-])s2)cc1	SENP8 block-2 60.5 (no result: SENP7 block, SENP8 block-1, SENP6 inh) | SENP8 inh conf 95.0
COc1cccc(OC)c1C(=O)NNS(=O)(=O)c1ccc2ccccc2c1	none
O=C(Nc1ccc2c(c1)CN(Cc1ccccc1O)CC2)C1CCCO1 (centres undefined)	none
CN(N=Cc1ccccc1)C(=S)Nc1ccccc1	SENP8 block-2 43 (no result: SENP7 block, SENP8 block-1, SENP6 inh) | SENP8 inh conf inactive
COc1ccc(C=C2Cc3ccccc3C2=O)cc1	none (no result: SENP7 block, SENP8 block-1, SENP6 inh)
O=C(O)C=C(Br)Br	SENP8 block-2 46 | SENP8 inh conf inactive
COc1ccc(NC(=O)c2sccc2C)cn1	none
CCN(CC)c1ccc(C=Nc2ccc(N(C)C)cc2)c(O)c1	SENP8 block-2 52.5 | SENP8 inh conf inactive
Cc1cccc(NC(=O)COc2ccc(Br)cc2)n1	none
CCC(=O)Nc1c(C#N)c2nc3ccccc3nc2n1C1CCCCC1	none
COc1cccc(OC)c1C(=O)NC(=S)NCc1cccnc1	none
Cc1ccc(Nc2ncnc(N)n2)cc1C	none
COc1ccc(CCNC(=O)CCC(=O)N2CCN(S(=O)(=O)c3ccccc3)CC2)cc1OC	SENP8 block-2 48.5 | SENP8 inh conf inactive
O=C1Nc2ccc(Br)cc2/C1=C/c1ccc(C(=O)O)cc1	none (no result: SENP1 inh, SENP8 block-2)
COc1cccc(COC(=O)CSCC(=O)Nc2ccc(C)cc2)c1OC	none (no result: SENP7 block, SENP8 block-1, SENP6 inh)
COc1ccc(NC(=O)N(CCO)Cc2cc3c(C)cc(C)cc3[nH]c2=O)cc1	none
COC/C=C/C1=CC2=CC(=O)C(C)(OC(=O)c3cnc4ccccc4n3)C(=O)C2=CN1C1CC1 (centres undefined)	SENP8 block-2 52 | SENP8 inh conf 53
Cc1ccc(NNC(=O)c2c(C)noc2C)cc1Cl	SENP8 block-2 53.7 | SENP8 inh conf inactive
Cc1ccc(NC(=O)c2cc3ccccc3o2)cc1Cl	none
COc1ccc(CCNC(=O)CCC(=O)N2CCN(S(=O)(=O)c3ccc(Cl)cc3)CC2)cc1OC	SENP8 block-2 43.6 | SENP8 inh conf inactive
Cc1ccc(C(=O)NCC(=O)OCC(=O)N(CC(C)C)c2c(N)n(Cc3ccccc3)c(=O)[nH]c2=O)cc1	SENP8 block-2 31.9 | SENP8 inh conf inactive
Cc1ccc(S(=O)c2ccc([N+](=O)[O-])c3nonc23)cc1 (centres undefined)	SENP8 block-2 61 (no result: SENP7 block, SENP8 block-1, SENP6 inh) | SENP8 inh conf inactive
N#Cc1c(NC(=O)c2ccccc2Cl)n(Cc2ccccc2)c2nc3ccccc3nc12	none (no result: SENP7 block, SENP8 block-1, SENP6 inh)
COc1ccc(CCC(C)NC2CCCCCCC2)cc1 (centres undefined)	SENP8 block-2 49 | SENP8 inh conf inactive
Cc1cc(NCc2ccccn2)nc2ccccc12	none
O=C(CSc1ccccn1)N/N=C/c1ccccc1[N+](=O)[O-]	none
O=C(NCc1cccs1)C1CCCN1C(=O)Nc1ccc(F)cc1 (centres undefined)	SENP8 block-2 40.7 | SENP8 inh conf inactive
COc1ccc(C2Nc3cccc(O)c3C(=O)N2Cc2ccccc2)cc1COc1ccc(NC(C)=O)cc1 (centres undefined)	none (no result: SENP7 block, SENP8 block-1, SENP6 inh)
CSc1nc2ccc(NC(=O)c3ccc(=O)[nH]c3)cc2s1	none
CCc1nnc(NS(=O)(=O)c2ccc(Nc3ccc([N+](=O)[O-])c4nonc34)cc2)s1	SENP8 block-2 45.2 | SENP8 inh conf inactive
Cn1c(=O)c2c(nc(Br)n2C)n(C)c1=O	SENP8 block-2 41 | SENP8 inh conf inactive
Cc1ccc(C=C2C=C(c3ccccc3)OC2=O)cc1	none (no result: SENP7 block, SENP8 block-1, SENP6 inh)
CNC[C@H]1Oc2ccc(NC(=O)Cc3cn(C)c4ccccc34)cc2CC(=O)N([C@@H](C)CO)C[C@H]1C	none
Oc1ccc(N2CCN(Cc3ccc(OCCCN4CCCCC4)cc3)CC2)cc1	SENP8 block-2 40 | SENP8 inh conf inactive
O=C(O)C1Cc2ccccc2CN1C(=O)c1ccccc1 (centres undefined)	none
O=[N+]([O-])c1cc(S(=O)(=O)N2CCCC2)ccc1N/N=C/c1ccncc1	SENP8 block-2 47 | SENP8 inh conf inactive
O=C1C2C3C=CC(CC3)C2C(=O)N1/N=C/c1ccc(O)cc1 (centres undefined)	none
COc1ccccc1OCCNC(=O)c1cc(F)c(F)cc1Cl	SENP8 block-2 41.1 | SENP8 inh conf inactive
O=C1CCC[C@H]2c3[nH]c4ccccc4c3CCN12	SENP8 block-2 67.8 | SENP8 inh conf inactive
CCOC(=O)C1(CC2CCCCO2)CCN(Cc2cn[nH]c2-c2cccc(F)c2)CC1 (centres undefined)	SENP8 block-2 45 | SENP8 inh conf inactive
CC(C)N(Cc1cnn(C)c1)Cc1nc(Cc2ccccc2Cl)no1	SENP8 block-2 47 | SENP8 inh conf inactive
CCc1ccc2c(c1)c1nnc(NN)nc1n2C	SENP8 block-2 64 | SENP8 inh conf inactive
Cc1ccc(C(=O)N/N=C/c2ccc(-c3cccc(Cl)c3)o2)cn1	none
CCOc1ccc(NC(=O)c2ccc(OC)cc2)cc1	none
Cc1noc(C)c1COc1ccccc1C(=O)N(C)CC(=O)Nc1ccc(F)cc1	none
Cc1nc(SCC(=O)O)c2oc3ccccc3c2n1	SENP8 block-2 46.9 | SENP8 inh conf inactive
NS(=O)(=O)c1ccc(N/N=C/c2ccc3c(c2)OCO3)c([N+](=O)[O-])c1	SENP8 block-2 44 | SENP8 inh conf inactive
Cc1nc2ccccc2n1/N=C/c1ccc([N+](=O)[O-])o1	SENP8 block-2 42 | SENP8 inh conf 47
COc1ccc2c3c1OC1CC(O)C=CC31CCN(C)C2 (centres undefined)	SENP8 block-2 42.0! | SENP8 inh conf inactive
O=C(/C=C/c1ccccc1)NC(NC(=S)Nc1cc(Cl)ccc1Cl)C(Cl)(Cl)Cl (centres undefined)	none
Cc1ccc(N=Nc2c(O)[nH]c3ccc(F)cc23)cc1	none
